ChEMBL document CHEMBL1144018, “SAR studies of capsazepinoid bronchodilators. Part 2: Chlorination and catechol replacement in the A-ring” (Bioorg Med Chem, 2008)

Species: Homo sapiens
Assay: Bronchorelaxing effect on LTD4-contracted small human lung airways assessed as remaining contraction at 10 uM after 1.5 hrs relative to control
Format: functional
Method in brief: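 Human small airways (0.5–1.5 mm diameter) from lung cancer patients, in vitro. Each preparation contracted with 10 nM LTD4 untreated, then again after 1.5 h exposure to 10 µM test compound. Value is the percent of the full LTD4 contraction that remains, given as arithmetic mean ± SEM with n in parentheses.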

**Q.** `Oc1c(O)c(Cl)c2c(c1Cl)CCCN(C(=S)NCCc1ccc(Cl)cc1)C2` was tested. Which Activity did it give?
**A.** 38%

**Q.** `Oc1ccc2c(c1Cl)CCCN(C(=S)NCCc1ccc(Cl)cc1)C2` was tested. Which Activity did it give?
**A.** 67%

**Q.** How did the Activity turn out when `Oc1ccc2c(c1Cl)CCN(C(=S)NCCc1ccc(Cl)cc1)C2` was run?
**A.** 69%

**Q.** For `COC(=O)c1cc2c(cc1C(=O)OC)CN(C(=S)NCCc1ccc(Cl)cc1)CC2`, which Activity is on record?
**A.** 87%

**Q.** For `Oc1cc2c(cc1Cl)CN(C(=S)NCCc1ccc(Cl)cc1)CCC2`, which Activity is on record?
**A.** 49%

**Q.** Which Activity does the source give for `Oc1cc2c(c(Cl)c1O)CCCN(C(=S)NCCc1ccc(Cl)cc1)C2` here?
**A.** 64%

**Q.** With `Oc1cc2c(c(Cl)c1O)CN(C(=S)NCCc1ccc(Cl)cc1)CCC2` as the compound, how does the Activity read?
**A.** 63%

**Q.** `Oc1c(O)c(Cl)c2c(c1Cl)CCN(C(=S)NCCc1ccc(Cl)cc1)C2Cc1ccccc1` (stereo unspecified) was tested. Which Activity did it give?
**A.** 84%

**Q.** For `Oc1ccc2c(c1Cl)CN(C(=S)NCCc1ccc(Cl)cc1)CC2`, which Activity is on record?
**A.** 47%

**Q.** With `O=C(O)c1cc2c(cc1C(=O)O)CN(C(=S)NCCc1ccc(Cl)cc1)CC2` as the compound, how does the Activity read?
**A.** 99%

**Q.** With `Oc1cc2c(c(Cl)c1O)CN(C(=S)NCCc1ccc(Cl)cc1)CC2` as the compound, how does the Activity read?
**A.** 49%

**Q.** `CS(=O)(=O)Nc1ccc2c(c1)CN(C(=S)NCCc1ccc(Cl)cc1)CC2` was tested. Which Activity did it give?
**A.** 72%

**Q.** `S=C(NCCc1ccc(Cl)cc1)N1CCc2ccccc2C1` was tested. Which Activity did it give?
**A.** 83%

**Q.** With `Oc1c(O)c(Cl)c2c(c1Cl)CCN(C(=S)NCCc1ccc(Cl)cc1)CC2` as the compound, how does the Activity read?
**A.** 29%

**Q.** How did the Activity turn out when `N#Cc1cc2c(cc1C#N)CN(C(=S)NCCc1ccc(Cl)cc1)CC2` was run?
**A.** 84%

**Q.** `CC1c2c(Cl)c(O)c(O)c(Cl)c2CCN1C(=S)NCCc1ccc(Cl)cc1` (stereo unspecified) was tested. Which Activity did it give?
**A.** 48%

**Q.** For `Oc1cc2c(c(Cl)c1O)CN(C(=S)NCCc1ccc(Cl)cc1)C2`, which Activity is on record?
**A.** 65%

**Q.** Which Activity does the source give for `Oc1cc2c(c(Cl)c1O)CCN(C(=S)NCCc1ccc(Cl)cc1)C2` here?
**A.** 40%

**Q.** Which Activity does the source give for `Oc1c(O)c(Cl)c2c(c1Cl)CCN(C(=S)NCCc1ccc(Cl)cc1)C2` here?
**A.** 14%

**Q.** With `Oc1c(Cl)cc2c(c1Cl)CN(C(=S)NCCc1ccc(Cl)cc1)CC2` as the compound, how does the Activity read?
**A.** 57%

**Q.** For `Oc1c(O)c(Cl)c2c(c1Cl)CN(C(=S)NCCc1ccc(Cl)cc1)C2`, which Activity is on record?
**A.** 31%

**Q.** For `Oc1ccc2c(c1Cl)CN(C(=S)NCCc1ccc(Cl)cc1)CCC2`, which Activity is on record?
**A.** 46%

**Q.** For `CS(=O)(=O)Nc1ccc2c(c1)CCN(C(=S)NCCc1ccc(Cl)cc1)C2`, which Activity is on record?
**A.** 75%

**Q.** `CC1Cc2c(Cl)c(O)c(O)c(Cl)c2CN1C(=S)NCCc1ccc(Cl)cc1` (stereo unspecified) was tested. Which Activity did it give?
**A.** 31%

**Q.** For `Nc1ccc2c(c1)CCN(C(=S)NCCc1ccc(Cl)cc1)C2`, which Activity is on record?
**A.** 62%

**Q.** For `Oc1cc2c(cc1Cl)CN(C(=S)NCCc1ccc(Cl)cc1)CC2`, which Activity is on record?
**A.** 73%

**Q.** Which Activity does the source give for `Oc1cc2c(cc1Cl)CCN(C(=S)NCCc1ccc(Cl)cc1)C2` here?
**A.** 69%

**Q.** With `Oc1cc2c(cc1Cl)CCCN(C(=S)NCCc1ccc(Cl)cc1)C2` as the compound, how does the Activity read?
**A.** 56%

**Q.** `Oc1c(Cl)cc2c(c1Cl)CCCN(C(=S)NCCc1ccc(Cl)cc1)C2` was tested. Which Activity did it give?
**A.** 30%

**Q.** `Oc1c(Cl)cc2c(c1Cl)CCN(C(=S)NCCc1ccc(Cl)cc1)C2` was tested. Which Activity did it give?
**A.** 55%

**Q.** Which Activity does the source give for `Nc1ccc2c(c1)CN(C(=S)NCCc1ccc(Cl)cc1)CC2` here?
**A.** 79%
